Assay results taken from ChEMBL document CHEMBL3045036, “Chemical composition, plant genetic differences, and antifungal activity of the essential oil of Helichrysum italicum G. Don ssp. microphyllum (Willd) Nym” (2003).
≈ marks a conversion by molar mass, not a printed value.

Legend:
Assay type in all cases: functional
Zymoseptoria tritici = experiment: Fungicidal activity against Zymoseptoria tritici
How it was run: (§1)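 Broth microdilution MIC. Essential oil stock of 1 mg/mL was made in sterile broth with 50% ethanol, then serially diluted in 100 µL potato dextrose broth per well. Each well received 1 µL fungal suspension (~1 × 10^5 cells). Incubation matched the paper-disc test: several days at 24 °C. Growth and medium sterility were checked for each strain.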

[1] = test system: Fusarium oxysporum f. sp. lycopersici; experiment: Fungicidal activity against Fusarium oxysporum f. sp. Lycopersici; how it was run: as §1
Fusarium graminearum = experiment: Fungicidal activity against Fusarium graminearum; how it was run: as §1
Rhizoctonia solani = experiment: Fungicidal activity against Rhizoctonia solani; how it was run: as §1
Botrytis cinerea = experiment: Fungicidal activity against Botryotinia fuckeliana; how it was run: as §1
Pyricularia oryzae = experiment: Fungicidal activity against Magnaporthe oryzae; how it was run: as §1
Phytophthora capsici = experiment: Fungicidal activity against Phytophthora capsici; how it was run: as §1
Globisporangium ultimum = experiment: Fungicidal activity against Pythium ultimum; how it was run: as §1
Helminthosporium = experiment: Fungicidal activity against Helminthosporium oryzae; how it was run: as §1
Athelia rolfsii = experiment: Fungicidal activity against Athelia rolfsii; settings: Agroathelia rolfsii; how it was run: as §1
Cercospora beticola = experiment: Fungicidal activity against Cercospora beticola; how it was run: as §1

Compound: CCCCNC(=O)n1c(NC(=O)OC)nc2ccccc21 [BENOMYL]
- MIC (Zymoseptoria tritici): 0.6 µg/mL (≈ 2.07 µM)
- MIC [1]: 1.5 µg/mL (≈ 5.17 µM)
- MIC (Fusarium graminearum): 0.6 µg/mL (≈ 2.07 µM)
- MIC (Rhizoctonia solani): 6.2 µg/mL (≈ 21.4 µM)

Compound: CCOC(=O)C1(C)OC(=O)N(c2cc(Cl)cc(Cl)c2)C1=O (stereo unspecified) [CHLOZOLINATE]
- MIC (Botrytis cinerea): 3.1 µg/mL (≈ 9.33 µM)

Compound: CO/N=C(\C(=O)OC)c1ccccc1COc1ccccc1C [KRESOXYM-METHYL]
- MIC (Pyricularia oryzae): 1.5 µg/mL (≈ 4.79 µM)

Compound: COCC(=O)N(c1c(C)cccc1C)C(C)C(=O)OC (stereo unspecified) [METALAXYL]
- MIC (Phytophthora capsici): 1.5 µg/mL (≈ 5.37 µM)
- MIC (Globisporangium ultimum): 0.6 µg/mL (≈ 2.15 µM)

Compound: FC(F)C(F)(F)OCC(Cn1cncn1)c1ccc(Cl)cc1Cl (stereo unspecified) [TETRACONAZOLE]
- MIC (Helminthosporium): 0.1 µg/mL (≈ 0.269 µM)
- MIC (Athelia rolfsii): 25 µg/mL (≈ 67.2 µM)
- MIC (Cercospora beticola): 1.5 µg/mL (≈ 4.03 µM)
